Test results taken from PMC2199097 (The Journal of Experimental Medicine, 1997).

Test system: CXCR4
Assay: Ca2+ mobilization assay in SupT1 cells
Assay type: cell-based, human
Conditions: SupT1 cells expressing CXCR4, Fura-2, 500 ng/ml SDF-1α, without ALX40-4C
Method in brief: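 SupT1 cells were loaded with 2.5 μM Fura-2/AM for 1 h at 37°C in the dark, allowed to efflux 15 min in PBS, then resuspended at 2 × 10⁶ cells/ml in Dulbecco's PBS with calcium and magnesium. Test compound (10–50 μM) was added, and SDF-1α (500 ng/ml) followed ∼90 s later. The Ca²⁺ signal was read on a luminescence spectrometer.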

Question: With “SDF-1α: the chemokine stromal-derived factor (SDF)-1α (Peprotech)” as the substance, how does the “Ca2+ mobilization response to SDF-1α” value read?
Answer: Its value is “normally respond to SDF-1α”.
